The values that follow come from ChEMBL document CHEMBL3259717, “Synthetic calanolides with bactericidal activity against replicating and nonreplicating Mycobacterium tuberculosis” (J Med Chem, 2014).

≈ marks a conversion by molar mass, not a printed value.

In series [1] the test system is Mycobacterium tuberculosis. The series is described as follows: Antibacterial activity against replicating form of Mycobacterium tuberculosis MC2 6220 assessed as growth inhibition after 7 days by high-throughput screening assay. It is filed as functional. The note with it: MC2 6220, 168 h. In a few lines:
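Attenuated Mtb mc26220 ΔpanCDΔlysA in 7H9 with glycerol, tyloxapol, OADC, casein amino acids, 240 μg/mL L-lysine, 24 μg/mL pantothenate. Mid-log cells diluted to OD580 0.01 in 384-well plates, compound in DMSO, 7 days at 37 °C, 20% O2, 5% CO2. OD580 read; MIC90 = 90% growth inhibition vs DMSO.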

Series [2] has as its system Mycobacterium tuberculosis. The series is described as follows: Antibacterial activity against non-replicating form of Mycobacterium tuberculosis MC2 6220 assessed as growth inhibition after 3 days by high-throughput screening assay. The format is functional. The note with it: MC2 6220, 72 h. A digest of the protocol:
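Log-phase mc26220 washed in PBS/tyloxapol, resuspended in Sauton's-based NR medium (butyrate, 0.5 mM NaNO2, pH 5.0) at OD580 0.1. Compound exposure 3 days at 37 °C, 1% O2, 5% CO2. Then R medium added (5-fold dilution), 7 days outgrowth at 20% O2. OD580 read; MIC90 = 90% inhibition vs DMSO.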

A short description of series [3]: Cytotoxicity against human HepG2 cells assessed as decrease in ATP signal after 2 days by CellTiter-Glo assay. The format is cell-based. The note with it: read-out: LD50. In a few lines:
(§1)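 HepG2 in DMEM with 10% FBS, pyruvate, glutamine, HEPES and nonessential amino acids, seeded 3000 cells/well in 384-well plates. Compound for 2 days at 1% final DMSO. ATP read by CellTiter-Glo luminescence. LD50 = 50% drop in ATP signal vs DMSO. SI = LD50/MIC90 against replicating Mtb.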
(In general: In ATP-based viability assays light output follows the ATP content of the culture.)

A short description of series [4]: Selectivity index, ratio of LD50 for human HepG2 cells to MIC90 for replicating form of Mycobacterium tuberculosis mc'2 6220. It is filed as toxicity, cell-based. The note with it: read-out: Selectivity Index. In a few lines: as §1

As for `CC1(C)C=Cc2c(c3c(CN4CCOCC4)cc(=O)oc3c3cc([N+](=O)[O-])oc23)O1`, the MIC90 in series [1] and in series [2] was below 0.2 µg/mL each time. For the same molecule, the CC50 at 48 h in series [3] turned out to be 1 µg/mL (≈ 2.42 µM). Moreover, the selectivity ratio in series [4] is above 5.
Take `CC1(C)C=Cc2c(c3c(CN4CCSCC4)cc(=O)oc3c3cc([N+](=O)[O-])oc23)O1`: the MIC90 in series [1] and in series [2] was below 0.3 µg/mL in each case. Moreover, the CC50 at 48 h in series [3] was 1 µg/mL (≈ 2.33 µM). Moreover, the selectivity ratio in series [4] was above 5.
Take `CCCc1cc(=O)oc2c1c(OCCN1CCOCC1)cc1oc([N+](=O)[O-])c(C(C)C)c12`: the MIC90 in series [1] and in series [2] was above 22 µg/mL throughout. Besides, the CC50 at 48 h in series [3] was 22 µg/mL (≈ 49.5 µM). Besides, in series [4], the selectivity ratio is below 1.
Consider `CC1(C)CCc2c3c(c4oc(=O)c5c(c4c2O1)CCCC5)[C@H](O)[C@@H]([N+](=O)[O-])O3`, for which the MIC90 (in general, an inhibitory concentration at the 90% level, which refers to growth in some studies and to a panel of isolates in others) stood at 0.4 µg/mL (≈ 1.03 µM) in series [1] and 0.8 µg/mL (≈ 2.07 µM) in series [2]. Further, the CC50 at 48 h in series [3] turned out to be 25 µg/mL (≈ 64.5 µM). Also, the selectivity ratio in series [4] was 64.
Taken in the same sequence, the figures for `Cc1c(F)c(=O)oc2c1c1c(c3oc([N+](=O)[O-])cc32)C=CC(C)(C)O1` were below 0.1 µg/mL, 0.2 µg/mL (≈ 0.579 µM), above 50 µg/mL and above 510.
The like results for `CCCc1cc(=O)oc2c3c(c4c(c12)OC(C)(C)C=C4)O[C@H]([N+](=O)[O-])[C@H]3O` (relative stereo) were, in that order, below 0.2 µg/mL, below 0.2 µg/mL, 3 µg/mL (≈ 8.04 µM) and above 11.
Take `CCCc1cc(=O)oc2cc(N3CCN(C(=O)Nc4ccc(C#N)cc4)CC3)c3c(c12)OC(C)(C)C=C3`: the MIC90 in series [1] and in series [2] was above 25 µg/mL throughout. For the same molecule, the CC50 at 48 h in series [3] is above 25 µg/mL.
As to `CCCc1cc(=O)oc2cc(N3CCNCC3)c3c(c12)OC(C)(C)C=C3.O=C(O)C(F)(F)F`, the MIC90 in series [1] was 23 µg/mL; in series [2], above 23 µg/mL. In series [3], the CC50 at 48 h came to 12 µg/mL. Moreover, the selectivity ratio in series [4] was determined as 0.5.
Consider `CCCc1cc(=O)oc2cc(OC3CCN(C(=O)NCc4ccccc4)CC3)c3c(c12)OC(C)(C)C=C3`, for which the MIC90 in series [1] and in series [2] was above 25 µg/mL throughout. The CC50 at 48 h in series [3] is above 25 µg/mL.
With `CCCc1cc(=O)oc2cc(C#Cc3ccccn3)c3c(c12)OC(C)(C)C=C3`, the MIC90 in series [1] and in series [2] was above 19 µg/mL each time. The CC50 at 48 h in series [3] is above 19 µg/mL.
With `CCCc1cc(=O)oc2cc(N3CCN(C(=O)Nc4ccc(C(C)C)cc4)CC3)c3c(c12)OC(C)(C)C=C3`, the MIC90 in series [1] and in series [2] was above 26 µg/mL throughout. The CC50 at 48 h in series [3] was above 26 µg/mL.
Regarding `Cc1cc(=O)oc2cc(-c3ccc([N+](=O)[O-])o3)c3c(c12)OC(C)(C)C=C3`, the MIC90 in series [1] and in series [2] was above 18 µg/mL each time. In series [3], the CC50 at 48 h was above 18 µg/mL.
Take `O=[N+]([O-])c1cc2ccccc2o1`: the MIC90 in series [1] is 0.2 µg/mL (≈ 1.23 µM); in series [2], above 100 µg/mL. In addition, the CC50 at 48 h in series [3] worked out at 3 µg/mL (≈ 18.4 µM). Besides, the selectivity ratio in series [4] stood at 16.
On to `CCCc1cc(=O)oc2cc(N3CCN(C(=O)Nc4ccc(C(F)(F)F)cc4)CC3)c3c(c12)OC(C)(C)C=C3`, for which the MIC90 in series [1] and in series [2] was above 27 µg/mL throughout. Besides, in series [3], the CC50 at 48 h was above 27 µg/mL.
For the molecule `O=C(OCCOc1cc2c(c3oc(=O)c4c(c13)CCCC4)[C@H](O)[C@@H]([N+](=O)[O-])O2)c1cnccn1` (racemic), the MIC90 in series [1] and in series [2] was below 1 µg/mL throughout. For the same molecule, in series [3], the CC50 at 48 h came to 0.4 µg/mL (≈ 0.852 µM). The selectivity ratio in series [4] is above 0.3.
On to `CCCc1cc(=O)oc2c1c1c(c3oc([N+](=O)[O-])cc32)C=CC(c2ccccc2)O1` (centres undefined), for which the MIC90 in series [1] was 20 µg/mL (≈ 49.6 µM); in series [2] it was 6 µg/mL (≈ 14.9 µM). Further, the CC50 at 48 h in series [3] turned out to be 3 µg/mL (≈ 7.44 µM). Moreover, in series [4], the selectivity ratio is 0.1.
Taken in the same sequence, the figures for `O=[N+]([O-])C1Cc2ccccc2O1` (centres undefined) were 0.4 µg/mL (≈ 2.42 µM), 0.4 µg/mL (≈ 2.42 µM), 3 µg/mL (≈ 18.2 µM) and 6.
As for `CCCc1cc(=O)oc2cc(N3CCN(C(=O)Nc4ccccc4Oc4ccccc4)CC3)c3c(c12)OC(C)(C)C=C3`, the MIC90 in series [1] and in series [2] was above 28 µg/mL each time. For the same molecule, in series [3], the CC50 at 48 h was above 28 µg/mL.
For the molecule `CCCc1cc(=O)oc2cc(C#Cc3ccc(OC)cc3)c3c(c12)OC(C)(C)C=C3`, the MIC90 in series [1] and in series [2] was above 20 µg/mL throughout. In series [3], the CC50 at 48 h was above 20 µg/mL.
`CCCc1cc(=O)oc2c3c(cc(OCCN4CCOCC4)c12)O[C@H]([N+](=O)[O-])[C@H]3C` (racemic): the MIC90 in series [1] and in series [2] was above 21 µg/mL each time. Also, in series [3], the CC50 at 48 h is above 21 µg/mL.
As for `Cc1c(F)c(=O)oc2c1c1c(c3oc([N+](=O)[O-])cc32)CCC(C)(C)O1`, the MIC90 in series [1] came to 0.8 µg/mL (≈ 2.3 µM); in series [2], 2 µg/mL (≈ 5.76 µM). In series [3], the CC50 at 48 h was above 50 µg/mL. Further, the selectivity ratio in series [4] is above 64.
For the molecule `CCCc1cc(=O)oc2c(C(=O)O)c(O)c3c(c12)OC(C)(C)C=C3`, the MIC90 in series [1] and in series [2] was above 17 µg/mL each time. Also, in series [3], the CC50 at 48 h was above 17 µg/mL.
Take `CCCc1cc(=O)oc2c1c(OCCN1CCOCC1)cc1oc([N+](=O)[O-])c(COC(C)=O)c12`: the values for the MIC90 in series [1] and in series [2] were 1 µg/mL (≈ 2.11 µM) and 3 µg/mL (≈ 6.32 µM), respectively. In series [3], the CC50 at 48 h was below 0.3 µg/mL. Further, the selectivity ratio in series [4] is below 0.3.
Regarding `CCCc1cc(=O)oc2cc(N3CCN(C(=O)Nc4ccc(OC(F)(F)F)cc4)CC3)c3c(c12)OC(C)(C)C=C3`, the MIC90 in series [1] and in series [2] was above 28 µg/mL each time. Further, the CC50 at 48 h in series [3] is above 28 µg/mL.
`O=c1oc2c3c(cc(OCCN4CCOCC4)c2c2c1CCCC2)O[C@H]([N+](=O)[O-])[C@H]3O` (racemic): the MIC90 in series [1] and in series [2] was below 1 µg/mL throughout. Besides, the CC50 at 48 h in series [3] worked out at 0.4 µg/mL (≈ 0.925 µM). For the same molecule, the selectivity ratio in series [4] is above 0.3.
With `CCCCCCCNC(=O)N1CCN(c2cc3oc(=O)cc(CCC)c3c3c2C=CC(C)(C)O3)CC1`, the MIC90 in series [1] and in series [2] was above 25 µg/mL each time. The CC50 at 48 h in series [3] was above 25 µg/mL.
On to `CCCc1cc(=O)oc2c1c(OCCN1CCCC1)cc1oc([N+](=O)[O-])cc12`, for which the MIC90 in series [1] and in series [2] was below 0.2 µg/mL each time. For the same molecule, the CC50 at 48 h in series [3] worked out at 1 µg/mL (≈ 2.59 µM). Also, the selectivity ratio in series [4] is above 5.
Consider `Cc1c(F)c(=O)oc2c3c(c4c(c12)OC(C)(C)CC4)O[C@H]([N+](=O)[O-])[C@H]3O` (relative stereo), for which the MIC90 in series [1] and in series [2] was below 0.1 µg/mL throughout. For the same molecule, in series [3], the CC50 at 48 h came to 13 µg/mL (≈ 35.6 µM). The selectivity ratio in series [4] was above 128.
`CCCc1cc(=O)oc2cc(N3CCN(C(=O)Nc4ccc(OC)cc4)CC3)c3c(c12)OC(C)(C)C=C3`: the MIC90 in series [1] and in series [2] was above 25 µg/mL each time. Also, in series [3], the CC50 at 48 h is above 25 µg/mL.
As for `CCCc1cc(=O)oc2cc(C#CCOc3ccc(F)cc3)c3c(c12)OC(C)(C)C=C3`, the MIC90 in series [1] and in series [2] was above 21 µg/mL throughout. The CC50 at 48 h in series [3] is above 21 µg/mL.
Take `CCCc1cc(=O)oc2cc(N3CCN(C(=O)Nc4ccc(F)c(Cl)c4)CC3)c3c(c12)OC(C)(C)C=C3`: the MIC90 in series [1] and in series [2] was above 26 µg/mL throughout. The CC50 at 48 h in series [3] is above 26 µg/mL.
